Source: PubChem (several laboratories)
Only some compounds are listed: those with a hit (about 2.1% of all), similar ones and a draw of the others.
RanGTP-Impb inh – disruptors of Ran-importin-beta complex formation – biochemical, FRET, CFP-Ran, YFP-importin-beta, homogeneous, primary screen | cell-free CFP-Ran/YFP-importin-beta FRET ratio | inhibition, % (test concentration not listed) | 300,000 tested, 1.1% active | AID 2216;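 active = more than half of the replicate wells show a fall in the fluorescence ratio signal beyond about 16%, limit read from the data, passing the limit was not always enough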;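 also: 0% = DMSO wells and 100% = Ran loaded with GDP instead of GTP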
Tb hexokinase – blocks Trypanosoma brucei hexokinase 1 activity; inhibition, % at 10 µM; AID 1430; 220,000 tested, 0.11% active; recombinant TbHK1, G6PDH-coupled NADH A340;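 active = inhibition of 50% or more in the single-dose primary screen; inactive = inhibition below 50%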
Runt-CBFb FRET – Runt domain-CBFb interaction inhibition. Q01196+Q13951. Cerulean-Runt/Venus-CBFb FRET ratio 530/480, 1 h. inhibition, % at 20 µM. 220,000 tested, 0.46% active;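 active = inhibition over about 50% at 20 µM in the single-dose screen, limit read from the data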;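 also: 0% = DMSO wells and 100% = excess unlabeled CBFb competitor control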
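Buffer or medium: Tris pH 7.5 buffer with BSA. Assay system: Cerulean-labeled Runt domain protein. Amount: each fluorescent fusion protein 100 nM. Read-out basis: loss of energy transfer signal. Incubation: 1 h compound exposure, room temperature. Probe or stimulus: Venus-CBFb binding partner, 100 nM. Detection: FRET, excitation 422 nm, emission at 530 and 480 nm.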
Hck-Nef inh – inhibitors of human Hck kinase activated by Nef | P08631 | Recombinant Hck-YEEI plus Nef, Z-Lyte FRET kinase assay | inhibition, % at 20 µM | 220,000 tested, 0.68% active;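 active = Hck-Nef kinase inhibition above about 50%, limit read from the data; inactive = inhibition below that limit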;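 also: 0% = DMSO with Hck plus Nef and 100% = Hck alone without Nef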
p97 inhibitor – inhibitors of human p97 ATPase; AID 1481; inhibition, % at 8 µM; 220,000 tested, 0.42% active; P55072; recombinant p97 ATPase, Kinase-Glo ATP luminescence, 3 h; in the data active = inhibition above about 15%;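 also: 0% = DMSO vehicle and 100% = wells lacking enzyme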
Target sequence (P55072 whole entry, looked up): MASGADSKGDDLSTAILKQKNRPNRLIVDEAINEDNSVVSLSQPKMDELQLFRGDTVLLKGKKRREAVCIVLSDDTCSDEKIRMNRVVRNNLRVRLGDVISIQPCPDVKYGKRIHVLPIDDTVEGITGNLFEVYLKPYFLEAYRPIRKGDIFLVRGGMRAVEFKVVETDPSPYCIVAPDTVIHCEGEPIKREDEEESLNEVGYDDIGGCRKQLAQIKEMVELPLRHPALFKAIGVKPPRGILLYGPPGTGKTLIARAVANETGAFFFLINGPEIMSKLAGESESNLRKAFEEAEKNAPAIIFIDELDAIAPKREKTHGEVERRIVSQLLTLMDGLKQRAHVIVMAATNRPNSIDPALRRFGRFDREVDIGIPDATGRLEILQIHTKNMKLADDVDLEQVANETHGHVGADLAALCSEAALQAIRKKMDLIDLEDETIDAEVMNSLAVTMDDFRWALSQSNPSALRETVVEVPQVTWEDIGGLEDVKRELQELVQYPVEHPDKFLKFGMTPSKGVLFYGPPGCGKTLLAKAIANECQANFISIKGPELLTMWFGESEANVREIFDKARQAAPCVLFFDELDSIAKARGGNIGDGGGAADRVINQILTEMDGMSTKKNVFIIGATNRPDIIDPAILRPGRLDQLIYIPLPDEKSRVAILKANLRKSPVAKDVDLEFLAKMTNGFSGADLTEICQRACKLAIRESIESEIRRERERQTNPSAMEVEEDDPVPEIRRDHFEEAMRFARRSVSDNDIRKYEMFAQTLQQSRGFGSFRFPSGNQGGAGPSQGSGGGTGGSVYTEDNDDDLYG
Runt-SMMHC FRET – blocks binding of human RUNX1 Runt domain to CBFb-SMMHC. Q01196+Q13951. Cerulean-Runt/Venus-CBFb-SMMHC FRET ratio 530/480, 1 h. inhibition, % at 20 µM. 220,000 tested, 0.74% active. AID 1434;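 active = mean inhibition across duplicate retests at 20 µM reaching about 50%, limit read from the data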;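 also: 0% = DMSO wells and 100% = wells with excess untagged CBFb-SMMHC; inhibitors lower the FRET ratio by blocking Runt binding to CBFb-SMMHC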
Hck-Nef confirm – Hck-Nef kinase inhibition, confirmation; shares compounds with Hck-Nef inh; AID 463188; Recombinant Hck-YEEI:Nef, Z-Lyte FRET kinase assay; 1,300 tested, 28% active; calls only at 10 µM;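 active = average inhibition of at least 50%, with Z-scores no higher than 3 in both the phospho-tyrosine peptide and fluorescence counterscreens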
Starred values were filed as active, the others as inactive; i = inactive; . = no result given; + = active, no number.

SMILES	RanGTP-Impb inh	Tb hexokinase	Runt-CBFb FRET	Hck-Nef inh	p97 inhibitor	Runt-SMMHC FRET	Hck-Nef confirm
NC(=S)/N=C/c1c(O)[nH]c(=O)[nH]c1=O	4	2	4	63*	5	3	i
O=C(O)c1ccccc1-c1ccc(C=C2C(=O)N(c3ccccc3)C(=S)N(c3ccccc3)C2=O)o1	2	.	.	.	.	.	.
COC1C(OC(=O)c2ccc(C)[nH]2)C(O)C(Oc2ccc3c(O)c(NC(=O)c4ccc(O)c(CC=C(C)C)c4)c(=O)oc3c2Cl)OC1(C)C (centres undefined)	.	-6	-1	55*	5	-10	i
C=CCNC(=S)/N=C/c1c(O)[nH]c(=O)[nH]c1=O	-1	-1	2	83*	2	-6	i
CCOC(=O)c1c(C)n(Cc2ccco2)c2ccc(O)cc12	6	1	3	-8	2	1	.
O=C1NC(=O)C(=Cc2coc3ccccc3c2=O)C(=O)N1	-1	-19	-1	97*	2	-4	+
CCCCCCCCN=Cc1c(O)[nH]c(=O)[nH]c1=O	0	-7	1	2	5	-5	.
